Measurements as given in ChEMBL document CHEMBL1125616, “Perfluorinated analogues of poison ivy allergens. Synthesis and skin tolerogenic activity in mice” (1991).

Tests used:
[1] = organism: Mus musculus; assay: A challenge dose of 1.56 mmol (25 uL) was applied to right ear in group III on Day 8; format: functional
Procedure, shortened: (§1)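 Female BALB/c mice aged 6–7 weeks, 8 per group. On day 0 each mouse was pretreated epicutaneously on the shaved abdomen with 15.6 mmol in acetone/olive oil 4:1 (100 μL). The same dose was given on day 4 to sensitize. On day 8 the dorsal right ear was challenged with 1.56 mmol in acetone:olive oil (25 μL). Ear thickness was read by micrometer on days 9–12, and the increase taken at 48 h after challenge.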

[2] = organism: Mus musculus; assay: Increase in ear thickness was determined in mice after 48 hr of application of compound at a concentration of 1.56 mmol to right ear; format: functional
Procedure, shortened: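 Cross-reaction test in female BALB/c mice aged 6–7 weeks. Mice were sensitized on day 0 on the shaved lower abdomen with 15.6 mmol in acetone/olive oil 4:1 (100 μL). Four days later groups of 8 were challenged on the dorsal right ear with 1.56 mmol (25 μL). Ear thickness was measured by micrometer, and the increase taken at 48 h after challenge.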

[3] = organism: Mus musculus; assay: A challenge dose of 1.56 mmol (25 uL) was applied to right ear in group II; format: functional; procedure, shortened: as §1
[4] = organism: Mus musculus; assay: Ear thickness increase measured at 48 hr after challenge in group II on Day 10; format: functional; procedure, shortened: as §1
[5] = organism: Mus musculus; assay: Mice was pretreated with 15.6 mmol (100 uL) on shaved abdomen in group III on Day 0
[6] = organism: Mus musculus; assay: Mice was sensitized with 15.6 mmol (100 uL) on shaved abdomen in group III on Day 4
[7] = organism: Mus musculus; assay: Mice was pretreated with 15.6 mmol (100 uL) on shaved abdomen in group II on Day 0
[8] = organism: Mus musculus; assay: Mice was sensitized with 15.6 mmol (100 uL) on shaved abdomen in group II on Day 4
[9] = organism: Mus musculus; assay: Ear thickness increase measured at 48 hr after challenge in group III on Day 10; format: functional; procedure, shortened: as §1

Structure (SMILES) | Tolerance [1] | Ear thickness [2] | Tolerance [3] | Ear thickness [4] | Tolerance [5] | Tolerance [6] | Tolerance [7] | Tolerance [8] | Ear thickness [9]
Oc1cccc(CCCCCCCCCCCC(F)(F)C(F)(F)C(F)(F)C(F)(F)F)c1O | 9 | 162 µm | 10 | 26 µm | 9 | 9 | 9 | 10 | 15 µm
CCCCCCCCCCCCCCCc1cccc(O)c1O |  | 68.5 µm |  |  |  |  |  |  | 
Oc1cccc(CCCCCC(F)(F)C(F)(F)C(F)(F)C(F)(F)C(F)(F)C(F)(F)F)c1O |  | 142 µm |  |  |  |  |  |  | 
